Measured values taken from ChEMBL document CHEMBL1127858, “Synthesis and evaluation of the anti-HIV activity of aza and deaza analogues of isoddA and their phosphates as prodrugs” (J Med Chem, 1994).

Tests used:
[1] = system: MT4; experiment: Concentration required to reduce the viability of mock-infected MT-4 cells by 50% (4 days); type: functional; details: Homo sapiens, MT4, 96 h
Summary of the method: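 Mock-infected MT-4 cells (1 × 10⁴ per well) in RPMI with 10% FCS, exposed to a range of compound concentrations and incubated 4 days at 37 °C. Viable cells counted by MTT. CC50 is the dose cutting viability by 50%. Mean of three independent experiments. Cultures were checked periodically for mycoplasma.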

[2] = system: MT4; experiment: Effective concentration required to achieve 50% protection of MT-4 cells against cytopathic effect of HIV-1 (4 days); type: functional, cell-based; details: Homo sapiens, MT4, 96 h
Summary of the method: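 MT-4 cells (1 × 10⁴ per well, RPMI with 10% FCS) with various compound concentrations, infected with 100 CCID50 of HIV-1 IIIB from persistently infected H9/IIIB supernatant. After 4 days at 37 °C, viable cells read by MTT. EC50 is the dose giving 50% protection from virus cytopathicity. Mean of three independent experiments. Cytotoxicity run in parallel.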

[3] = Ratio of CC50 value that of EC50 value(HIV-1); type: functional
Summary of the method: (§1)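 Selectivity index as the CC50/EC50 ratio. CC50 comes from mock-infected MT-4 viability by MTT. EC50 comes from MTT-measured protection of MT-4 cells infected with 100 CCID50 of HIV-1 IIIB or HIV-2 CBL 20. Data are means of three experiments.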

[4] = system: MT4; experiment: Effective concentration required to achieve 50% protection of MT-4 cells against cytopathic effect of HIV-2 (8 days); type: functional, cell-based; details: Homo sapiens, MT4, 192 h
Summary of the method: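 MT-4 cells (1 × 10⁴ per well, RPMI with 10% FCS) with various compound concentrations, infected with 100 CCID50 of HIV-2 CBL 20 from persistently infected CEM supernatant. Viable cells read by MTT. EC50 is the dose giving 50% protection from virus cytopathicity. Mean of three independent experiments.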

[5] = Ratio of CC50 value that of EC50 value(HIV-2); type: functional; summary of the method: as §1

With `Nc1ncnc2c1ncn2C1COC(COP(=O)(OCC(Cl)(Cl)Cl)OCC(Cl)(Cl)Cl)C1` (configuration not stated) as the compound, how does the CC50 [1] read?
The CC50 was ≥ 173 µM.

And the EC50 [2]?
Its EC50 is 87 µM.

And the Ratio [3]?
The Ratio was > 2.

And the EC50 [4]?
The EC50 was > 173 µM.

Which CC50 [1] does the source give for `Cc1cn([C@H]2C[C@H](N=[N+]=[N-])[C@@H](CO)O2)c(=O)[nH]c1=O` [ZIDOVUDINE] here?
Its CC50 is > 80 µM.

And the EC50 [2]?
The EC50 was 0.01 µM.

What about the EC50 [4] of the same compound?
Its EC50 is 0.04 µM.

With `Nc1ncnc2c1nnn2C1COC(COP(=O)(OCC(Cl)(Cl)Cl)OCC(Cl)(Cl)Cl)C1` (configuration not stated) as the compound, how does the CC50 [1] read?
The CC50 was 92 µM.

What about the EC50 [2] of the same compound?
The EC50 was > 92 µM.

What about the EC50 [4] of the same compound?
Its EC50 is > 92 µM.

Which results are given for `O=c1[nH]cnc2c1ncn2[C@H]1CC[C@@H](CO)O1` [DIDANOSINE]?
CC50 [1]: > 425 µM; EC50 [2]: 10 µM; Ratio [3]: > 42; EC50 [4]: 11 µM; Ratio [5]: > 38

For `Nc1nccc2c1ncn2C1COC(COP(=O)(OCC(Cl)(Cl)Cl)OCC(Cl)(Cl)Cl)C1` (configuration not stated), which CC50 [1] is on record?
Its CC50 is 34 µM.

And the EC50 [2]?
The EC50 was > 34 µM.

What about the EC50 [4] of the same compound?
Its EC50 is > 34 µM.

Which CC50 [1] does the source give for `Nc1nccc2c1nnn2C1COC(COP(=O)(OCC(Cl)(Cl)Cl)OCC(Cl)(Cl)Cl)C1` (configuration not stated) here?
The CC50 was > 173 µM.

What about the EC50 [2] of the same compound?
Its EC50 is > 173 µM.

And the EC50 [4]?
The EC50 was > 173 µM.

For `Nc1ncnc2c1nnn2C1COC(CO)C1` (configuration not stated), which CC50 [1] is on record?
The CC50 was > 425 µM.

And the EC50 [2]?
The EC50 was > 425 µM.

And the EC50 [4]?
The EC50 was > 425 µM.

For `Nc1ccnc2c1nnn2C1COC(CO)C1` (configuration not stated), which CC50 [1] is on record?
Its CC50 is > 425 µM.

What about the EC50 [2] of the same compound?
Its EC50 is > 425 µM.

What about the EC50 [4] of the same compound?
The EC50 was > 425 µM.

For `Nc1nccc2c1nnn2C1COC(CO)C1` (configuration not stated), which CC50 [1] is on record?
Its CC50 is > 425 µM.

And the EC50 [2]?
The EC50 was > 425 µM.

What about the EC50 [4] of the same compound?
The EC50 was > 425 µM.

With `COC(=O)C(C)NP(=O)(OCC1CC(n2nnc3c(N)ncnc32)CO1)Oc1ccccc1` (configuration not stated) as the compound, how does the CC50 [1] read?
The CC50 was 146 µM.

And the EC50 [2]?
The EC50 was 17 µM.

And the Ratio [3]?
The Ratio was 8.5.

And the EC50 [4]?
The EC50 was 105 µM.

And the Ratio [5]?
Its Ratio is 1.4.

With `Nc1ccnc2c1ncn2C1COC(CO)C1` (configuration not stated) as the compound, how does the CC50 [1] read?
Its CC50 is > 425 µM.

And the EC50 [2]?
Its EC50 is > 425 µM.

What about the EC50 [4] of the same compound?
Its EC50 is > 425 µM.

Which CC50 [1] does the source give for `Nc1ccnc2c1ncn2C1COC(COP(=O)(OCC(Cl)(Cl)Cl)OCC(Cl)(Cl)Cl)C1` (configuration not stated) here?
Its CC50 is > 100 µM.

And the EC50 [2]?
Its EC50 is > 100 µM.

What about the EC50 [4] of the same compound?
Its EC50 is > 100 µM.

What does the source list for `Nc1ncnc2c1ncn2[C@H]1CO[C@@H](CO)C1`?
CC50 [1]: > 425 µM; EC50 [2]: 21 µM; Ratio [3]: > 20; EC50 [4]: 32 µM; Ratio [5]: > 13

Which results are given for `COC(=O)C(C)NP(=O)(OCC1CC(n2cnc3c(N)ncnc32)CO1)Oc1ccccc1` (configuration not stated)?
CC50 [1]: 2.9 µM; EC50 [2]: 0.06 µM; Ratio [3]: 48; EC50 [4]: 0.04 µM; Ratio [5]: 65

Which CC50 [1] does the source give for `Nc1ccnc2c1nnn2C1COC(COP(=O)(OCC(Cl)(Cl)Cl)OCC(Cl)(Cl)Cl)C1` (configuration not stated) here?
Its CC50 is > 100 µM.

And the EC50 [2]?
Its EC50 is > 100 µM.

And the EC50 [4]?
Its EC50 is > 100 µM.

For `Nc1nccc2c1ncn2C1COC(CO)C1` (configuration not stated), which CC50 [1] is on record?
Its CC50 is > 425 µM.

And the EC50 [2]?
The EC50 was > 425 µM.

And the EC50 [4]?
Its EC50 is > 425 µM.
